Experimental data: publication PMC8176629 (European journal of medicinal chemistry, 2021)
“Also recorded” adds a separate entry of the source. Read-outs that look alike come from different tables or passages of the source. Blank lines part the entries; values can stand above or below the compound they belong to.

Columns and labels:
HIV-1NL4–3 [1] = assay: HIV-1/NL4–3 replication inhibition assay in MT-4 lymphocytes; type: cell-based; conditions: for activity compared with 4 (EC50 0.019 μM): HIV-1NL4–3 infected MT-4 cell lines
In short: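 MT-4 cells infected with HIV-1 NL4-3 at MOI 0.01 in the presence of test compound. Culture supernatants were harvested on day 4 post-infection, and p24 antigen was measured by capture ELISA. IC50 was taken as the concentration that inhibits NL4-3 replication by 50%.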

NL4–3/V370A = conditions: most prevalent bevirimat-resistant polymorphism; cited from earlier work
HIV-1NL4–3 [2] = conditions: cited from earlier work
[3] = Human immunodeficiency virus 1, Lymphocyte, read-out: PIC50 (experimental)
[4] = Human immunodeficiency virus 1, MT4, 96 h

- IC50 (HIV-1NL4–3 [1]; [3]): 64.6 nM
- IC50 (HIV-1NL4–3 [1]; [4]): 65 ± 1.9 nM
SMILES: C=C(C)[C@@H]1CC[C@]2(C(=O)O)CC[C@]3(C)[C@H](CC[C@@H]4[C@@]5(C)CC[C@H](OC(=O)CC(C)(C)C(=O)O)C(C)(C)[C@@H]5CC[C@]43C)[C@@H]12 [Compound 3, 3-O-(3′,3′-dimethylsuccinyl)betulinic acid, reference compound]

SMILES: C=C(C)[C@@H]1CC[C@]2(C(=O)N3CCN(C(=O)/C=C/c4ccc5c(c4)OCO5)CC3)CC[C@]3(C)[C@H](CC[C@@H]4[C@@]5(C)CC[C@H](OC(=O)CC(C)(C)C(=O)O)C(C)(C)[C@@H]5CC[C@]43C)[C@@H]12 [Compound 4]
- activity increase compared with 3 against NL4–3/V370A (NL4–3/V370A): 51 fold
- activity increase compared with 3 against NL4–3 (HIV-1NL4–3 [2]): three-fold
- IC50 (HIV-1NL4–3 [1]; [3]): 19.1 nM
- IC50 (HIV-1NL4–3 [1]; [4]): 19 ± 5.4 nM

SMILES: C=C(C)[C@@H]1CC[C@]2(C(=O)N3CCN(C(=O)/C=C/c4ccc(OC)c(OC)c4)CC3)CC[C@]3(C)[C@H](CC[C@@H]4[C@@]5(C)CC[C@H](OC(=O)CC(C)(C)C(=O)O)C(C)(C)[C@@H]5CC[C@]43C)[C@@H]12 [Compound 9b]
- IC50 (HIV-1NL4–3 [1]; [3]): 28.8 nM
- IC50 (HIV-1NL4–3 [1]; [4]): 29 ± 9.3 nM

SMILES: C=C(C)[C@@H]1CC[C@]2(C(=O)N3CCN(C(=O)/C=C/c4ccc(N(C)C)cc4)CC3)CC[C@]3(C)[C@H](CC[C@@H]4[C@@]5(C)CC[C@H](OC(=O)CC(C)(C)C(=O)O)C(C)(C)[C@@H]5CC[C@]43C)[C@@H]12 [Compound 9i, (E)-4-(28-(4-(3-(4-(dimethylamino)phenyl)acryloyl)piperazine-1-carbonyl)lup-20(29)-en-3β-oxy)-2,2-dimethyl-4-oxobutanoic acid]
- activity compared with 4 (EC50 0.019 μM) (HIV-1NL4–3 [1]): improved or comparable activity; also recorded: improved or similar activity

SMILES: C=C(C)[C@@H]1CC[C@]2(C(=O)N3CCN(C(=O)/C=C/c4ccc(OCOC)c(OCOC)c4)CC3)CC[C@]3(C)[C@H](CC[C@@H]4[C@@]5(C)CC[C@H](OC(=O)CC(C)(C)C(=O)O)C(C)(C)[C@@H]5CC[C@]43C)[C@@H]12 [Compound 9r]
- IC50 (HIV-1NL4–3 [1]; [3]): 50.1 nM
- IC50 (HIV-1NL4–3 [1]; [4]): 50 ± 21 nM

SMILES: C=C(C)[C@@H]1CC[C@]2(C(=O)N3CCN(C(=O)/C=C/c4ccc(OCOC)c(OC)c4)CC3)CC[C@]3(C)[C@H](CC[C@@H]4[C@@]5(C)CC[C@H](OC(=O)CC(C)(C)C(=O)O)C(C)(C)[C@@H]5CC[C@]43C)[C@@H]12 [Compound 9t, (E)-4-(28-(4-(3-(3-methoxy-4-(methoxymethoxy)phenyl)acryloyl)piperazine-1-carbonyl)lup-20(29)-en-3β-oxy)-2,2-dimethyl-4-oxobutanoic acid]
- activity compared with 4 (EC50 0.019 μM) (HIV-1NL4–3 [1]): improved or comparable activity; also recorded: improved or similar activity

SMILES: C=C(C)[C@@H]1CC[C@]2(C(=O)N3CCN(C(=O)/C=C/c4ccc(O)c(O)c4)CC3)CC[C@]3(C)[C@H](CC[C@@H]4[C@@]5(C)CC[C@H](OC(=O)CC(C)(C)C(=O)O)C(C)(C)[C@@H]5CC[C@]43C)[C@@H]12 [Compound 10a]
- IC50 (HIV-1NL4–3 [1]; [3]): 28.2 nM
- IC50 (HIV-1NL4–3 [1]; [4]): 28 ± 9.8 nM

SMILES: C=C(C)[C@@H]1CC[C@]2(C(=O)N3CCN(C(=O)/C=C/c4ccc(O)c(OC)c4)CC3)CC[C@]3(C)[C@H](CC[C@@H]4[C@@]5(C)CC[C@H](OC(=O)CC(C)(C)C(=O)O)C(C)(C)[C@@H]5CC[C@]43C)[C@@H]12 [Compound 10c, (E)-4-(28-(4-(3-(4-hydroxy-3-methoxyphenyl)acryloyl)piperazine-1-carbonyl)lup-20(29)-en-3β-oxy)-2,2-dimethyl-4-oxobutanoic acid]
- activity compared with 4 (EC50 0.019 μM) (HIV-1NL4–3 [1]): improved or comparable activity; also recorded: improved or similar activity

SMILES: C=C(C)[C@@H]1CC[C@]2(C(=O)N3CCN(C(=O)CCc4ccc5c(c4)OCO5)CC3)CC[C@]3(C)[C@H](CC[C@@H]4[C@@]5(C)CC[C@H](OC(=O)CC(C)(C)C(=O)O)C(C)(C)[C@@H]5CC[C@]43C)[C@@H]12 [Compound 13m, 4-(28-(4-(3-(Benzo[d] [1,3]dioxol-5-yl)propanoyl)piperazine-1-carbonyl)lup-20(29)-en-3b-oxy)-2,2-dimethyl-4-oxobutanoic acid]
- activity compared with 4 (EC50 0.019 μM) (HIV-1NL4–3 [1]): improved or comparable activity; also recorded: improved or similar activity

SMILES: C=C(C)[C@@H]1CC[C@]2(C(=O)OCCCOC(=O)/C=C/c3ccc(OC)cc3)CC[C@]3(C)[C@H](CC[C@@H]4[C@@]5(C)CC[C@H](OC(=O)CC(C)(C)C(=O)O)C(C)(C)[C@@H]5CC[C@]43C)[C@@H]12 [Compound 20a]
- fold less potent than 9e (HIV-1NL4–3 [1]; compared with piperazine-linked 9e): 11 fold

SMILES: C=C(C)[C@@H]1CC[C@]2(C(=O)N3CCN(CCCCC(=O)N4CCN(C(=O)/C=C/c5ccc6c(c5)OCO6)CC4)CC3)CC[C@]3(C)[C@H](CC[C@@H]4[C@@]5(C)CC[C@H](OC(=O)CC(C)(C)C(=O)O)C(C)(C)[C@@H]5CC[C@]43C)[C@@H]12 [Compound 31]
- IC50 (HIV-1NL4–3 [1]; [4]): 12 ± 4.1 nM

SMILES: C=C(C)[C@@H]1CC[C@]2(C(=O)N3CCN(CCCCC(=O)N4CCN(c5cc(NCc6ccccc6)ncn5)CC4)CC3)CC[C@]3(C)[C@H](CC[C@@H]4[C@@]5(C)CC[C@H](OC(=O)CC(C)(C)C(=O)O)C(C)(C)[C@@H]5CC[C@]43C)[C@@H]12 [Compound 32, 4-(28-(4-(5-(4-(6-(Benzylamino)pyrimidin-4-yl)piperazin-1-yl)-5-oxopentyl)piperazine-1-carbonyl)lup-20(29)-en-3β-oxy)-2,2-dimethyl-4-oxobutanoic acid]
- activity compared with 4 (EC50 0.019 μM) (HIV-1NL4–3 [1]): improved or comparable activity; also recorded: improved or similar activity
